Reference: paper PMC4800337 (Kidney international, 2016)
Where no end group is shown, it is not given here.

Key:
[1] = molecular target: human CD36 (CD36-overexpressing HeLa cells) (Homo sapiens, UniProt P16671); experiment: Competition with Alexa-Fluor-488 oxLDL uptake in CD36-overexpressing HeLa cells; type: cell-based
[2] = Liver toxicity by serum transaminases in 5/6Nx+AngII mice; type: in vivo, mouse; conditions: mice 5/6Nx+AngII treated with 5A 5 mg/kg/day, 4 weeks
Outline: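 C57BL/6 mice underwent 5/6 nephrectomy: left kidney resection at week −1, then right nephrectomy at week 0. Animals were kept if the resected-to-removed kidney weight ratio was 0.5–0.65. Buprenorphine was given at 0.1 mg/kg after surgery and 0.05 mg/kg at 18 h. Val5-AngII (0.75 µg/kg/min, in sterile water) and 5A (5 mg/kg/day) were infused by separate subcutaneous osmotic mini-pumps placed at right nephrectomy.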

Chain of human CD36 (CD36-overexpressing HeLa cells) (P16671 whole entry): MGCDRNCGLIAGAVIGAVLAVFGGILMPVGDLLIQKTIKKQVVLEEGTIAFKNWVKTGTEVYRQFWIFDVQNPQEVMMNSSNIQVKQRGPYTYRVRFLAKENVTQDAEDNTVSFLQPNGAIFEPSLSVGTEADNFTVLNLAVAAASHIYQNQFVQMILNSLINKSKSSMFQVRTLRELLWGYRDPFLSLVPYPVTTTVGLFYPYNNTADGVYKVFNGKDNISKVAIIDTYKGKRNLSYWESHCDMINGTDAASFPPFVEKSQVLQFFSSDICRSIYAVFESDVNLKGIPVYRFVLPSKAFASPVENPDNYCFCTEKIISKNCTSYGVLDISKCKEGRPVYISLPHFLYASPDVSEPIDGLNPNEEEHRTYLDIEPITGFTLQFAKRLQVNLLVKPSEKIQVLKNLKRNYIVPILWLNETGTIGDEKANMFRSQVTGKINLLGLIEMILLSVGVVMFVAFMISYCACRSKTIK

DWLKAFYDKVAEKLKEAFPDWAKAAYDKAAEKAKEAA [5A]
IC50 [1]: 7.5 µM
Ki [1]: 1450 nM
Liver toxicity, serum transaminases [2]: did not have liver toxicity
